Consider five molecules from ChEMBL document CHEMBL5380847, “Expanding the Paradigm of Structure-Based Drug Design: Molecular Dynamics Simulations Support the Development of New Pyridine-Based Protein Kinase C-Targeted Agonists” (J Med Chem, 2023).

Activity calls are given as the source filed them. The calls are words filed in the database; no cut-off is given here.

In test [1] the test system is Fibroblast of cardiac tissue. Kind of test: Effect on PKCdelta expression level in neonatal mouse Cardiac fibroblast cells at 10 uM measured for 24 hrs by Western blot analysis. Type of test: functional, cell-based. The gist of the method: (§1)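 Neonatal mouse cardiac fibroblasts were treated with 10 μM compound for 24 h and then lysed. Total protein was extracted, and PKCα, -δ and -ϵ levels were analysed by Western blotting. Levels were normalized to vehicle control (0.1% DMSO). Values are mean + SEM of N = 3 independent experiments.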

The next test concerns DU-145. Kind of test: Anticancer activity against human DU-145 cells assessed as reduction in cell viability at 0.03 to 30 uM measured after 24 hrs by MTT assay. The note with it: dose 0.03-30 µM. It counts as functional, cell-based. The gist of the method:
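DU145 human prostate cancer cells were exposed for 24 h to compounds at 0.3, 3.0 and 30 μM, with 0.03 μM added for the reference. Viability was read by MTT and expressed as percent of vehicle control (0.1% DMSO). Values are mean + SEM of N = 3–4 independent experiments.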

The target of test [2] is Protein kinase C alpha type (Homo sapiens) (UniProt P17252). Kind of test: Displacement of [3H]-PDBu-from full length human recombinant PKCalpha expressed in baculovirus infected Sf9 cells incubated for 10 mins by microbeta liquid scintillation counter analysis. The settings on record: filed as agonist, dose 1-30 µM.
In another test the test system is Cardiac fibroblast. Kind of test: Inhibition of PKC-mediated ERK1/2 phosphorylation in neonatal mouse Cardiac fibroblast cells incubated for 30 mins in presence of PKC inhibitor Go6983 by Alphalisa analysis. It counts as cell-based. The gist of the method: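 Neonatal mouse cardiac fibroblasts were pretreated, or not, with the PKC inhibitor Gö6983 (1 μM). Cells were then exposed for 30 min to compounds at 10 μM (PMA at 10 nM). Total and phospho-ERK1/2 in lysates were quantified by Alpha technology and normalized to DMSO control. Values are mean + SEM (N = 3), analysed by randomized block ANOVA with Dunnett's post hoc test.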

The subject of test [3] is Fibroblast of cardiac tissue. Kind of test: Effect on PKCepsilon expression level in neonatal mouse Cardiac fibroblast cells at 10 uM measured for 24 hrs by Western blot analysis. It counts as functional, cell-based. The gist of the method:
as §1

Test [4] relates to Fibroblast of cardiac tissue. Kind of test: Effect on PKCalpha expression level in neonatal mouse Cardiac fibroblast cells at 10 uM measured for 24 hrs by Western blot analysis. It counts as functional, cell-based. An outline of the steps: as §1
Test [5] concerns the target Protein kinase C alpha type (Homo sapiens) (UniProt P17252). Kind of test: Displacement of [3H]-PDBu-from full length human recombinant PKCalpha expressed in baculovirus infected Sf9 cells at 1 to 30 uM incubated for 10 mins by microbeta liquid scintillation counter analysis. The note with it: dose 1-30 µM.

Take `CCCCC(CC)OC(=O)c1cc(CO)cc(C(=O)OC(CC)CCCC)n1` (stereo unspecified): the result (in test [1]; in the test with DU-145) was inactive. In addition, the Activity result in test [2] is “Dose-Dependent Effect”.
For `CN(Cc1cccc(C(F)(F)F)c1)C(=O)c1cc(CO)cc(C(=O)N(C)Cc2cccc(C(F)(F)F)c2)n1`, in the test with Cardiac fibroblast, the inhibition result is “Active”. In addition, the result (in test [1]; in the test with DU-145; in test [3]; in test [4]) was inactive. Also, the Activity entry in test [2] is “Dose-Dependent Effect”.
As for `CCCCCCCCNC(=O)c1cc(CO)cc(C(=O)NCCCCCCCC)n1`, in the test on DU-145, the result was inactive.
In the case of `O=C(OCc1cccc(C(F)(F)F)c1)c1cc(CO)cc(C(=O)OCc2cccc(C(F)(F)F)c2)c1`, the inhibition entry with Cardiac fibroblast was “Active”. Besides, the outcome in test [1], in test [3] and in test [4] was inactive.
`O=C(OCc1cccc(C(F)(F)F)c1)c1cc(CO)cc(C(=O)OCc2cccc(C(F)(F)F)c2)n1`: the result (in the test on DU-145; in test [5]) was inactive.
